SMILES strings stand for the structures. The source made the active and inactive calls. The calls are words filed in the database; no cut-off is given here.

These results are taken from ChEMBL document CHEMBL4428023, “1,4-Dihydropyridines Active on the SIRT1/AMPK Pathway Ameliorate Skin Repair and Mitochondrial Function and Exhibit Inhibition of Proliferation in Cancer Cells” (J Med Chem, 2016).

For experiment [1], the system named is Mus musculus. The experiment is described as follows: Wound healing activity in CD1 mouse assessed as increased wound closure at 1 uM administered topically on wound everyday for 14 days by biopsy punch assay. In kind it is functional, organism-based. A digest of the protocol:
(§1)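 Male CD1 mice, 8 weeks old, anaesthetized i.p. with medetomidine 1 mg/kg plus ketamine 75 mg/kg, then biopsy-punch wounded. Compound (1 µM) in 20 µL saline applied directly to the wound daily for 14 days; solvent-treated group as control. Epithelial gap and % wound closure followed over time.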

The subject of experiment [2] is C2C12. The experiment is described as follows: Activation of AMPK/SIRT1 in mouse C2C12 cells assessed as increase in mitochondrial density at 30 uM after 16 hrs by Mitotracker Green staining-based confocal microscopy in presence of compound C. In kind it is cell-based. A digest of the protocol: (§2)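 C2C12 myoblasts plated overnight, then in serum-free HBSS pH 7.4 and treated 16 h at 30 µM, alone or with 5 µM inhibitor (EX-527 or compound C). Mitotracker Green at 200 nM final was added for the last 30 min. Cells were fixed in 4% paraformaldehyde, permeabilized with Triton X-100 and imaged by confocal microscopy with fixed settings. Alternatively, mitochondrial fluorescence was quantified in plates.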

The nature of experiment [3]: Antiproliferative activity against human SAN cells assessed as cell viability after 72 hrs by MTT assay. The class given is functional, cell-based. The essentials:
(§3)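 Cells grown in RPMI with 10% fetal calf serum and penicillin, seeded in sextuplicate at 3 × 10^3 cells/well. After 24 h, cells were exposed 72 h to 5–200 µM. Viability was measured by MTT and expressed as treated/untreated × 100. IC50 was calculated from three independent experiments, reported as mean ± SD.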
A general note: Tetrazolium dyes change colour on reduction, which living cells bring about.

Experiment [4] has as its system M14. Description: Antiproliferative activity against human M14 cells assessed as cell viability after 72 hrs by MTT assay. The class given is functional, cell-based. Conditions: M14, 72 h. A digest of the protocol:
as §3

Experiment [5] relates to C2C12. Description: Activation of AMPK/SIRT1 in mouse C2C12 cells assessed as increase in mitochondrial density at 30 uM after 16 hrs by Mitotracker Green staining-based confocal microscopy in presence of EX-527. The class given is cell-based. The essentials:
as §2

Experiment [6] deals with Mus musculus. Description: Wound healing activity in CD1 mouse assessed as decrease in epithelial gap at 1 uM administered topically on wound everyday for 14 days by biopsy punch assay. In kind it is functional, organism-based. The essentials: as §1
In experiment [7] the test system is NCI-H1299. Description: Antiproliferative activity against human NCI-H1299 cells assessed as cell viability after 72 hrs by MTT assay. The class given is functional, cell-based. Conditions: NCI-H1299, 72 h. The essentials:
as §3

In experiment [8] the target is T1, NAD-dependent protein deacetylase sirtuin-1 (Homo sapiens) (UniProt Q96EB6).
T1 sequence (whole entry): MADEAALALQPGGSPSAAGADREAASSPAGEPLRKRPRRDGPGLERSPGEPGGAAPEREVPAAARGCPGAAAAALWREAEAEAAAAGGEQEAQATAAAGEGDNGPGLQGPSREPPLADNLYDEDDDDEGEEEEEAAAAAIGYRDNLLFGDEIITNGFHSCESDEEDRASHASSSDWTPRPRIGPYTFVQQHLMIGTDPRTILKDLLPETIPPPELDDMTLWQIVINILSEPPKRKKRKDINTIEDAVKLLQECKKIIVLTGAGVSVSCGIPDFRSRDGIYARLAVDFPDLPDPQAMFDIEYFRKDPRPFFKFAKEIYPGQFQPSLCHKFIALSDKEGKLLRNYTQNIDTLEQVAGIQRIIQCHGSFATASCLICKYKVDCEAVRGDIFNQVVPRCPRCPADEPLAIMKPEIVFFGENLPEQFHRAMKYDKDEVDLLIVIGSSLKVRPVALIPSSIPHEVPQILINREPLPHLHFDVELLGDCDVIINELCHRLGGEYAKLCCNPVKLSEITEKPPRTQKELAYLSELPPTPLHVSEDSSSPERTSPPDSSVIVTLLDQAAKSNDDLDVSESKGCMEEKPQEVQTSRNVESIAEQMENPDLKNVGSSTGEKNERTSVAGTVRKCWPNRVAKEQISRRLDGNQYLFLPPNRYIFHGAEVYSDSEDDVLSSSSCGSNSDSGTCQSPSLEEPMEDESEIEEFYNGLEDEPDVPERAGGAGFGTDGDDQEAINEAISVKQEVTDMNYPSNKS
The experiment is described as follows: Activation of SIRT1 in human HaCaT cells assessed as H4K16 deacetylation at 1 uM after 1 hr by Western blotting method. In kind it is cell-based. A digest of the protocol:
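HaCaT cells treated 1 h at 1 µM, DMSO as solvent control. Cells lysed in Laemmli buffer and immunoblotted for acetyl-H4K16 (1:1000), with total histone H4 as loading control. Bands quantified by densitometry. At least three independent experiments.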
In general terms: A western blot detects proteins with antibodies after separation by electrophoresis.

The species entered for experiment [9] is Cavia porcellus. Description: Antagonist activity at calcium channel in guinea pig smooth muscle assessed as inhibition of calcium-induced contraction in K+-depolarized aortic strips at 50 uM. A digest of the protocol: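 Guinea-pig isolated aortic strips depolarized with 80 mM K+; read-out is percent inhibition of calcium-induced contraction.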
Experiment [10] deals with 3',5'-cyclic-AMP phosphodiesterase 4D (Homo sapiens) (UniProt Q08499). Description: Inhibition of recombinant human PDE4D assessed as phosphate release using cAMP as substrate at 50 uM after 60 mins by malachite green assay. The essentials: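 Recombinant human PDE4D (20 mU) in 10 mM Tris-HCl pH 7.4 with cAMP substrate. Compounds at 50 µM in DMSO; rolipram 10 µM as positive control. Incubated 60 min at 37 °C, then phosphate release measured by malachite green absorbance at 620 nm. Mean of three determinations.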
Sequence of 3',5'-cyclic-AMP phosphodiesterase 4D (Homo sapiens) (Q08499 whole entry): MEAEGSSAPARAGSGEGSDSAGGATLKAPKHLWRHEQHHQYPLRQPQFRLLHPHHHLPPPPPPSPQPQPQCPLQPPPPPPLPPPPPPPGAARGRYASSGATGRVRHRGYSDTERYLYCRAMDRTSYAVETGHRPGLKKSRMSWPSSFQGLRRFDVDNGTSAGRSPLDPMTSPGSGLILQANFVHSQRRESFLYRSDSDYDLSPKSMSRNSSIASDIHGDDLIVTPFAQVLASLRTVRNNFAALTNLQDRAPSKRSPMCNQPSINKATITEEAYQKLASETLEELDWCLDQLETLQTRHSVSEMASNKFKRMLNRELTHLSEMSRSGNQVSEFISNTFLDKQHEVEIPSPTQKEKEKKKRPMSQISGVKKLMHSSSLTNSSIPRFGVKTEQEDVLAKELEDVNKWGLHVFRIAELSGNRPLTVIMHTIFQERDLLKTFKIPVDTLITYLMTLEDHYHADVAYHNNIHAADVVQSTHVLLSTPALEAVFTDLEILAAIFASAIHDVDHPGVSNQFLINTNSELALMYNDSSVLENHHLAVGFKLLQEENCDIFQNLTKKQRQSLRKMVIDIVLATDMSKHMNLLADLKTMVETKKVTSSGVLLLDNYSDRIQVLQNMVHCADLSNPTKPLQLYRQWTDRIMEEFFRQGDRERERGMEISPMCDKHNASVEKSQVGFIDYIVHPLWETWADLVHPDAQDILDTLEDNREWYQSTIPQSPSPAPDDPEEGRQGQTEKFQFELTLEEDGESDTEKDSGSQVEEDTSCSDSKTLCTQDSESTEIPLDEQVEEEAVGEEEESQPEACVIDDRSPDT

In experiment [11] the target is T1, NAD-dependent protein deacetylase sirtuin-1 (Homo sapiens). Description: Activation of full-length GST-tagged recombinant human SIRT1 assessed as enzyme activity obtained with subtraction of intrinsic fluorescence using p53-based untagged peptide as substrate at 50 uM after 30 mins by SIRTainty assay.
Experiment [12] deals with HaCaT. The experiment is described as follows: Activation of AMPK/SIRT1 in human HaCaT cells assessed as nitric oxide production at 1 uM incubated for 1 hr by DAF-2D staining-based fluorescence assay. In kind it is cell-based. The essentials:
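HaCaT keratinocytes grown in DMEM with 10% FBS and antibiotics. Cells treated 1 h (single-point 1 µM; dose-response at 5, 25, 50 µM). 5 µM DAF-2D added to complete medium. Cells then washed in PBS, trypsinized and analysed by flow cytometry for DAF fluorescence (ex 485/em 538 nm). Read-out is % DAF-positive cells relative to DMSO control.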

In experiment [13] the target is T1, NAD-dependent protein deacetylase sirtuin-1 (Homo sapiens). The experiment is described as follows: Activation of full-length GST-tagged recombinant human SIRT1 assessed as enzyme activity obtained without subtraction of intrinsic fluorescence using p53-based untagged peptide as substrate at 50 uM after 30 mins by SIRTainty assay.
Experiment [14] deals with LoVo. The experiment is described as follows: Antiproliferative activity against human LoVo cells assessed as cell viability after 72 hrs by MTT assay. In kind it is functional, cell-based. A digest of the protocol: as §3
For experiment [15], the system named is A549. Description: Antiproliferative activity against human A549 cells assessed as cell viability after 72 hrs by MTT assay. The class given is functional, cell-based. Conditions: A549, 72 h. A digest of the protocol:
as §3

The species named for experiment [16] is Cavia porcellus. The experiment is described as follows: Potency index, ratio of potency for test compound to potency for nifedipine for inhibition of calcium channel in guinea pig ileum longitudinal smooth muscle assessed as inhibition of calcium-induced contraction. The class given is tissue-based.

By IC50 is commonly meant the point on the concentration scale where inhibition reaches its midpoint. Usually inhibition stands for the change of the read-out against control, counted positive when it falls. Regarding `CCOC(=O)C1=CN(C(=O)c2ccccc2)C=C(C(=O)OCC)C1c1ccccc1`, the outcome in experiment [1], in experiment [6], in [8] and in experiment [12] was Active. Moreover, the result in experiment [2] and in [5] was inactive. Moreover, the IC50 in experiment [3] was determined as 161 µM; in experiment [4], 153 µM; in [7] it was 125 µM; in experiment [14], 22 µM; in [15] it was 169 µM. Besides, in experiment [9], the inhibition stood at 12%. Further, the inhibition entry in [10] was “inactive”. Further, the Activity worked out at 153% in experiment [11] and 244% in experiment [13]. Further, the Ratio in experiment [16] is 720.
